Reference: ChEMBL document CHEMBL3352644, “Selenadiazole derivatives as potent thioredoxin reductase inhibitors that enhance the radiosensitivity of cancer cells” (Eur J Med Chem, 2014)
≈ marks a conversion by molar mass, not a printed value. Calls of active or inactive are those of the source. The rule behind the calls is not given here.

What was measured:
A-375 [1] = test: Induction of cell morphological changes in human A375 cells incubated for 6 hrs followed by irradiation with 8 Gy X-ray at 37 degC for 12 hrs by microscopy; assay type: functional, cell-based
A-375 [2] = test: Cytotoxicity against human A375 cells after 18 hrs by MTT assay; assay type: functional, cell-based; settings: A-375, 18 h
How it was run: (§1)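 A375 cells (DMEM, 10% FBS, 37 °C, 5% CO2) seeded at 4 × 10⁴ cells/well and grown to 70–80% confluence. Treated with 0, 1, 2, 4, 8, 16 or 32 µg/ml for 6 h, then given 0 or 8 Gy X-ray (linear accelerator, 1.5 Gy/min), then 12 h more at 37 °C. MTT 4 h, formazan dissolved in DMSO, read at 570 nm; % of control; three repeats.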

A-375 [3] = test: Cytotoxicity against human A375 cells incubated for 6 hrs followed by irradiation with 8 Gy X-ray at 37 degC for 12 hrs by MTT assay; assay type: functional, cell-based; settings: A-375, light or radiation study; how it was run: as §1
A-375 [4] = test: Induction of cell shrinkage in human A375 cells incubated for 6 hrs followed by irradiation with 8 Gy X-ray at 37 degC for 12 hrs by microscopy; assay type: functional, cell-based
How it was run: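 A375 cells in DMEM with 10% FBS, 37 °C, 5% CO2. Pretreated with agent 6 h, then 0 or 8 Gy X-ray from a linear accelerator at 1.5 Gy/min, room temperature. Incubated a further 12 h; morphology imaged.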

A-375 [5] = test: Induction of apoptosis in human A375 cells assessed as accumulation at subG1 phase at 10 ug/mL incubated for 18 hrs by propidium iodide staining based flow cytometry (reference value: 1.8%); assay type: functional
How it was run: (§2)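 A375 cells treated at 10 or 4 µg/ml for 6 h, given 0 or 8 Gy X-ray, then 12 h more. Trypsinized, washed in PBS, fixed overnight in ice-cold 75% ethanol at −20 °C. Stained with propidium iodide, 30 min at 37 °C in the dark; DNA content and sub-G1 population read by flow cytometry.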

A-375 [6] = test: Induction of cell cycle arrest in human A375 cells assessed as accumulation at S phase at 10 ug/mL incubated for 6 hrs followed by irradiation with 8 Gy X-ray at 37 degC for 12 hrs by propidium iodide staining based flow cytometry (reference value: 7.9%); assay type: functional; how it was run: as §2
A-375 [7] = test: Induction of ROS generation in human A375 cells at 16 ug/mL […] by DCF and DHE dye based fluorescence assay; assay type: functional, cell-based
A-375 [8] = test: Induction of cell cycle arrest in human A375 cells assessed as accumulation at S phase at 10 ug/mL incubated for 18 hrs by propidium iodide staining based flow cytometry (reference value: 37.2%); assay type: functional; how it was run: as §2
A-375 [9] = test: Induction of ROS generation in human A375 cells at 8 ug/mL […] by DCF and DHE dye based fluorescence assay; assay type: functional, cell-based
A-375 [10] = test: Induction of cell cycle arrest in human A375 cells assessed as accumulation at G2/M phase at 10 ug/mL incubated for 18 hrs by propidium iodide staining based flow cytometry (reference value: 13.9%); assay type: functional; how it was run: as §2
A-375 [11] = test: Induction of cell cycle arrest in human A375 cells assessed as accumulation at G1/G0 phase at 10 ug/mL incubated for 18 hrs by propidium iodide staining based flow cytometry (reference value: 48.9%); assay type: functional; how it was run: as §2
A-375 [12] = test: Induction of ROS generation in human A375 cells at 16 ug/mL incubated for 6 hrs followed by irradiation with 8 Gy X-ray at 37 degC for 12 hrs by DCF and DHE dye based fluorescence assay
A-375 [13] = test: Induction of cell cycle arrest in human A375 cells assessed as accumulation at G2/M phase at 10 ug/mL incubated for 6 hrs followed by irradiation with 8 Gy X-ray at 37 degC for 12 hrs by propidium iodide staining based flow cytometry (reference value: 47.2%); assay type: functional; how it was run: as §2
A-375 [14] = test: Induction of cell cycle arrest in human A375 cells assessed as accumulation at G1/G0 phase at 10 ug/mL incubated for 6 hrs followed by irradiation with 8 Gy X-ray at 37 degC for 12 hrs by propidium iodide staining based flow cytometry (reference value: 44.9%); assay type: functional; how it was run: as §2
A-375 [15] = test: Induction of ROS generation in human A375 cells at 8 ug/mL incubated for 6 hrs followed by irradiation with 8 Gy X-ray at 37 degC for 12 hrs by DCF and DHE dye based fluorescence assay; assay type: functional, cell-based
How it was run: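 A375 cells (4 × 10⁴/well) cultured 24 h, then treated 6 h at 8 or 16 µg/ml or at 2 or 4 µg/ml, and given 0 or 8 Gy X-ray. Loaded with H₂DCF or DHE for 30 min at 37 °C in the dark. Fluorescence read at 485/535 nm (DCF) or 480/610 nm (DHE); % of control.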

A-375 [16] = test: Induction of apoptosis in human A375 cells assessed as accumulation at subG1 phase at 10 ug/mL incubated for 6 hrs followed by irradiation with 8 Gy X-ray at 37 degC for 12 hrs by propidium iodide staining based flow cytometry (reference value: 2.3%); assay type: functional; how it was run: as §2

| SMILES | Activity (A-375 [1]) | IC50 (A-375 [2]) [µg/mL] | IC50 (A-375 [3]) [µg/mL] | Activity (A-375 [4]) | Activity (A-375 [5]) [%] | Activity (A-375 [6]) [%] | Activity (A-375 [7]) | Activity (A-375 [8]) [%] | Activity (A-375 [9]) | Activity (A-375 [10]) [%] | Activity (A-375 [11]) [%] | Activity (A-375 [12]) | Activity (A-375 [13]) [%] | Activity (A-375 [14]) [%] | Activity (A-375 [15]) | Activity (A-375 [16]) [%] |
| --- | --- | --- | --- | --- | --- | --- | --- | --- | --- | --- | --- | --- | --- | --- | --- | --- |
| COc1cc(Cn2c(-c3cc(OC)c(OC)c(OC)c3)nc3cc(-c4ccc5n[se]nc5c4)ccc32)cc(OC)c1OC | Active | 28.3 (≈ 43.8 µM) | 9.2 (≈ 14.3 µM) | Active |  |  |  |  |  |  |  |  |  |  |  |  |
| COc1cc(Cn2c(-c3cc(OC)c(OC)c(OC)c3)nc3ccc(-c4ccc5n[se]nc5c4)cc32)cc(OC)c1OC | Active | 26.4 (≈ 40.9 µM) | 8 (≈ 12.4 µM) | Active | 11.7 | 36.8 | Active | 21.3 | Active | 9.4 | 69.3 | Active | 2.7 | 60.5 | Active | 57.6 |
